Our source for the Drug metabolism, Activity and Ratio values is ChEMBL document CHEMBL4732106, “Paracetamol analogues conjugated by FAAH induce TRPV1-mediated antinociception without causing acute liver toxicity” (Eur J Med Chem, 2021).

Active and inactive are the calls of the source. The rule behind the calls is not given here.

The nature of series [1]: Prodrug conversion in FAAH-/- mouse brain assessed as N-arachidonoyl conjugate level per g protein at 0.1 mM measured after 20 mins by LC-MS/MS analysis. The class given is ADME, tissue-based. Conditions: in vitro, 100 µM. The essentials:
(§1)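 Brains from FAAH+/+ or FAAH-/- mice were homogenized in ice-cold 10 mM Tris with 1 mM EDTA and 0.3 mM ascorbic acid. Aliquots were incubated with 0.1 mM primary amine for 20 min at 37 °C with stirring. Reactions were stopped with cold acetone containing AM404-d4 internal standard, and conjugates were measured by LC-MS/MS. n = 5–7.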

Series [2] is described as follows: Prodrug conversion in FAAH-/- mouse brain assessed as N-arachidonoyl conjugate level per g protein at 100 mg/kg, ip measured after 20 mins by LC-MS/MS analysis. The class given is ADME, organism-based. Also on record: unit: pmol/g protein. Conditions: in vivo. The essentials: (§2)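 FAAH+/+ and FAAH-/- mice (both sexes) received the primary amine i.p. in saline (sometimes with 5% DMSO). Brains were collected 20 min later, frozen, and homogenized in Tris/EDTA/ascorbate with 10 μM MAFP. N-arachidonoyl conjugates were quantified by positive-ion LC-MS/MS and normalized to protein.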

Series [3] is described as follows: Hepatotoxicity in C57BL/6 mouse assessed as change in ALT level at 300 mg/kg, ip measured after 12 hrs. It counts as toxicity, organism-based. Conditions: in vivo. The gist of the method:
(§3)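 Male C57BL/6 mice (8 weeks) were fasted 12–16 h, then given 300 mg kg⁻¹ i.p. in saline. At 12 h, blood was taken for serum ALT/AST (automated analyser). The left medial liver lobe was fixed in 4% formaldehyde, cryosectioned at 10 μm and stained with H&E. The ALT/AST ratio was tested against 1. Mean ± SEM, n = 6–7.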

Series [4] addresses T1, Fatty-acid amide hydrolase 1 (Mus musculus, UniProt O08914).
T1 sequence (O08914 whole entry): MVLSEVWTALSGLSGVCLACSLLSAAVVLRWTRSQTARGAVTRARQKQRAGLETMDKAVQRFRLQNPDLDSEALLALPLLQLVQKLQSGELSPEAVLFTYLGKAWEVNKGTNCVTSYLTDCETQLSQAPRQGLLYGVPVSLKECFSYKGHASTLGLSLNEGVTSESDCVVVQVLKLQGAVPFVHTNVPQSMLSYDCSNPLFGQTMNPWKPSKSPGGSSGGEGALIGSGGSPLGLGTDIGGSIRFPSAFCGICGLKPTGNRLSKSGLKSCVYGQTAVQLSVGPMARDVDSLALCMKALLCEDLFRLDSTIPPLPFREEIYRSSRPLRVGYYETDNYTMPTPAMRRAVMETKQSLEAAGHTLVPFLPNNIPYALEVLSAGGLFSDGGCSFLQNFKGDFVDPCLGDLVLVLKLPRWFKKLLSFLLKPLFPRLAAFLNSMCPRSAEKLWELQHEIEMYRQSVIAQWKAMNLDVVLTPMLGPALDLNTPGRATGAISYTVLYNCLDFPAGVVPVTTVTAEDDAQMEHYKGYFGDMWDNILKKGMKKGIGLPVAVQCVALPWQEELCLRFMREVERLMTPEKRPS
Description: Substrate activity at FAAH in FAAH+/+ mouse brain assessed as N-arachidonoyl conjugate level per g protein at 0.1 mM measured after 20 mins by LC-MS/MS analysis. The class given is ADME, tissue-based. Conditions: 100 µM. The gist of the method:
as §1

For series [5], the system named is Mus musculus. Description: Antipyretic activity against LPS-induced C57BL/6 mouse model of hyperthermia assessed as reduction in body temperature at 30 mg/kg, ip measured after 75 mins. It counts as functional, organism-based. The essentials:
(§4)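 Male C57BL/6 mice carried telemetry and recovered ≥1 week before use, housed at 29 °C ambient (near-thermoneutral). LPS 100 μg kg⁻¹ i.p. or saline was given, then drug or Ringer's acetate vehicle i.p. 3 h later. Core temperature was recorded continuously and analysed at the nadir time point. n = 4–9 per group.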

For series [6], the system named is Mus musculus. Description: Antipyretic activity against LPS-induced C57BL/6 mouse model of hyperthermia assessed as TXB2 level in diencephalon at 30 mg/kg, ip measured after 40 mins by LC-MS/MS analysis relative to control. It counts as functional. The essentials: (§5)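 Male C57BL/6 mice got LPS (E. coli O111:B4, 100 μg kg⁻¹ i.p.) or saline, then 3 h later the drug i.p. in Ringer's acetate vehicle. Diencephalon was taken 40 min later and homogenized in Tris/EDTA/ascorbate with 10 μM MAFP and 100 μM ibuprofen. Prostanoids were quantified by negative-ion LC-MS/MS and expressed as % of LPS + vehicle. n = 6.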

A short description of series [7]: Hepatotoxicity in C57BL/6 mouse assessed as centrilobular necrosis at 300 mg/kg, ip measured after 12 hrs by H and E staining based microscopic analysis. Conditions: in vivo. It counts as toxicity, organism-based. The essentials: as §3
Series [8] deals with Mus musculus. The experiment in a line: Antipyretic activity against LPS-induced C57BL/6 mouse model of hyperthermia assessed as PGE2 level in diencephalon at 30 mg/kg, ip measured after 40 mins by LC-MS/MS analysis relative to control. It counts as functional. The gist of the method:
as §5

Series [9] has as its system Mus musculus. Description: Antipyretic activity against LPS-induced C57BL/6 mouse model of hyperthermia assessed as PGF2alpha level in diencephalon at 30 mg/kg, ip measured after 40 mins by LC-MS/MS analysis relative to control. It counts as functional. The gist of the method:
as §5

Series [10] concerns Mus musculus. The experiment in a line: Antipyretic activity against LPS-induced C57BL/6 mouse model of hyperthermia assessed as 6-keto-PGF1alpha level in diencephalon at 30 mg/kg, ip measured after 40 mins by LC-MS/MS analysis relative to control. The class given is functional. The gist of the method:
as §5

Series [11] has as its system Mus musculus. The experiment in a line: Hepatotoxicity in C57BL/6 mouse assessed as change in ALT/AST ratio at 300 mg/kg, ip measured after 12 hrs. It counts as functional. The essentials:
as §3

The nature of series [12]: Prodrug conversion in FAAH+/+ mouse brain assessed as N-arachidonoyl conjugate level per g protein at 100 mg/kg, ip measured after 20 mins by LC-MS/MS analysis. It counts as ADME, organism-based. Also on record: unit: pmol/g protein. Conditions: in vivo. The gist of the method:
as §2

Series [13] relates to Mus musculus. The experiment in a line: Antinociceptive activity in C57BL/6 mouse assessed as reduction in licking time during second phase at 25 mg/kg, ip treated for 10 mins and measured for 15 to 40 mins in presence of FAAH inhibitor URB937 by formalin test. It counts as functional, organism-based. Conditions: time 50.0 min. The gist of the method: (§6)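 Male C57BL/6 mice, 8 weeks old. URB937 (5 μg in 5 μl) or capsazepine (10 μg in 5 μl) was given i.c.v. under brief isoflurane, 2 mm deep, 5 min before the i.p. test amine. Formalin 2.5% (25 μl) was injected intraplantar 10 min after dosing. Paw biting/licking time was scored in phase I (0–5 min) and phase II (15–40 min) by a blinded observer. Mean ± SEM, n = 8–14.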

In series [14] the test system is Mus musculus. The experiment in a line: Antipyretic activity against LPS-induced C57BL/6 mouse model of hyperthermia assessed as PGF2alpha level in diencephalon at 25 mg/kg, ip measured after 40 mins by LC-MS/MS analysis relative to control. The class given is functional. The essentials:
as §5

The test system of series [15] is Mus musculus. The experiment in a line: Antipyretic activity against LPS-induced C57BL/6 mouse model of hyperthermia assessed as PGE2 level in diencephalon at 25 mg/kg, ip measured after 40 mins by LC-MS/MS analysis relative to control. The class given is functional. The gist of the method: as §5
In series [16] the test system is Mus musculus. The experiment in a line: Antinociceptive activity in ip dosed C57BL/6 mouse assessed as reduction in licking time during second phase treated for 10 mins and measured for 15 to 40 mins by formalin test. It counts as functional, organism-based. Conditions: dose 25-100 mg/kg, time 50.0 min. The gist of the method:
(§7)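 Male C57BL/6 mice, 8 weeks old, randomized in equal blocks (5–10 per group), observer blinded. The test amine or vehicle was given i.p. 10 min before intraplantar 2.5% formalin (25 μl/mouse). Time spent biting/licking the injected paw was recorded in phase I (0–5 min) and phase II (15–40 min). Mean ± SEM, n = 5–6.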

Series [17] deals with Mus musculus. Description: Antipyretic activity against LPS-induced C57BL/6 mouse model of hyperthermia assessed as reduction in body temperature at 25 mg/kg, ip measured after 48 mins. It counts as functional, organism-based. The gist of the method: as §4
Series [18] relates to Mus musculus. The experiment in a line: Antinociceptive activity in C57BL/6 mouse assessed as reduction in licking time during second phase at 25 mg/kg, ip treated for 10 mins and measured for 15 to 40 mins in presence of TRPV1 antagonist capsazepine by formalin test. Conditions: time 50.0 min. It counts as functional, organism-based. The essentials:
as §6

Series [19] has as its system Mus musculus. Description: Antipyretic activity against LPS-induced C57BL/6 mouse model of hyperthermia assessed as 6-keto-PGF1alpha level in diencephalon at 25 mg/kg, ip measured after 40 mins by LC-MS/MS analysis relative to control. It counts as functional. The gist of the method: as §5
Series [20] has as its system Mus musculus. The experiment in a line: Antinociceptive activity in C57BL/6 mouse assessed as reduction in licking time during first phase at 25 mg/kg, ip treated for 10 mins and measured for 5 mins in presence of FAAH inhibitor URB937 by formalin test. It counts as functional, organism-based. Conditions: time 15.0 min. The gist of the method:
as §6

For series [21], the system named is Mus musculus. The experiment in a line: Antinociceptive activity in C57BL/6 mouse assessed as reduction in licking time during first phase at 25 mg/kg, ip treated for 10 mins and measured for 5 mins in presence of TRPV1 antagonist capsazepine by formalin test. It counts as functional, organism-based. Conditions: time 15.0 min. The gist of the method: as §6

A short description of series [22]: Effect on locomotor activity in C57BL/6 mouse assessed as change in latency to fall at 25 mg/kg, ip treated for 10 mins measured up to 60 mins by rotarod test. Conditions: in vivo, 1 h. The class given is ADME, organism-based. The essentials:
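Male C57BL/6 mice were first trained on a rotarod at a constant 4 rpm in 1-min sessions. At various times after i.p. dosing, the drum was accelerated from 4 to 40 rpm over 5 min and the latency to fall was recorded.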
In general terms: Falling from the rotarod earlier than controls is read as motor impairment.

In series [23] the test system is Mus musculus. Description: Antinociceptive activity in ip dosed C57BL/6 mouse assessed as reduction in licking time during first phase treated for 10 mins and measured for 5 mins by formalin test. It counts as functional, organism-based. Conditions: dose 25-100 mg/kg, time 15.0 min. The essentials:
as §7

Series [24] concerns Mus musculus. The experiment in a line: Antipyretic activity against LPS-induced C57BL/6 mouse model of hyperthermia assessed as TXB2 level in diencephalon at 25 mg/kg, ip measured after 40 mins by LC-MS/MS analysis relative to control. It counts as functional. The essentials: as §5

With `Nc1ccc(O)cc1` [4-AMINOPHENOL], the Drug metabolism in series [1] was determined as 0.05 nmol/g; in series [2], 24 pmol; in series [4], 8.8 nmol/g; in series [12] it was 1002 pmol. Moreover, the Activity entry is reported as “Non-Toxic” in series [3]; 60% in the series on Mus musculus [6]; “Non-Toxic” in series [7]; 44% with Mus musculus [8]; 81% in the series with Mus musculus [9]; 60% with Mus musculus [10]. The outcome with Mus musculus [5] was inactive. The Ratio in the series on Mus musculus [11] was above 1.

With `Nc1ccc2[nH]ncc2c1`, the outcome in the series on Mus musculus [13] and in the series on Mus musculus [18] was inactive. For the same compound, the Drug metabolism stood at 0.09 nmol/g in [1], 161 pmol in series [2], 12 nmol/g in series [4] and 1731 pmol in series [12]. Moreover, the Activity entry is “Non-Toxic” in series [3]; 100% with Mus musculus [14]; 96% with Mus musculus [15]; “Dose-dependent effect” with Mus musculus [16]; “Non-Toxic” in series [7]; 99% with Mus musculus [19]. The results for the Activity result (in series [22]; with Mus musculus [23]; in the series on Mus musculus [24]) were “Non-Toxic”, “Dose-dependent effect” and 91%, respectively. For the same compound, the result with Mus musculus [17], in the series with Mus musculus [20] and in the series with Mus musculus [21] was Active.
